Experimental data from ChEMBL document CHEMBL2321856, “Optimizing small molecule inhibitors of calcium-dependent protein kinase 1 to prevent infection by Toxoplasma gondii” (J Med Chem, 2013).
Active and inactive are the calls of the source. The rule behind the calls is not given here.

Assays:
Toxoplasma gondii [1] = test: Antiparasitic activity against wild type tachyzoites of Toxoplasma gondii RH type 1 infected in HFF cells incubated for 20 mins prior to inoculation followed by compound washout at 4 hrs measured after 72 hrs by beta-galactoside reporter assay; assay type: functional, organism-based; conditions: RH type 1, HFF
How it was run: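 Type I RH 2F clone (β-gal) in confluent HFF, DMEM with 10% FBS. Compounds diluted from 10 mM DMSO stock into medium with 1% DMSO (also no-compound control). Parasites preincubated 20 min at room temperature with compound, 5×10^2/well added, spun ~300 g 5 min. Washed with warm PBS at 4 h, grown to 72 h. Triton X-100 lysis, chlorophenol red-β-D-galactopyranoside, A570. Triplicates; EC50 from variable-slope sigmoidal fit.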

[2] = Inhibition of Toxoplasma gondii RH full length CDPK1 expressed in Escherichia coli BL21(DE3) using syntide-2 peptide as substrate after 20 mins by ELISA; assay type: cell-free
How it was run: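 His-tagged recombinant CDPK1 purified by nickel affinity. Syntide-2-coated plates blocked with 3% BSA. Reaction run 20 min at 30°C in HEPES pH 7.5 with 10 mM MgCl₂, 2.5 mM CaCl₂, 0.1 mM EGTA and 1 mM DTT. Each enzyme used at its half-maximal-activity concentration with ATP at its own Km. Phosphopeptide detected by mAb MS-6E6/HRP-TMB at A450. Triplicates; IC50 from variable-slope sigmoidal fit.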

Liver microsomes [3] = test: Intrinsic clearance in rat liver microsomes assessed per mg of protein after 10 to 60 mins by LC-MS analysis in presence of NADPH; assay type: ADME, Microsome
Liver microsomes [4] = test: Half life in rat liver microsomes by LC-MS analysis; assay type: ADME, Microsome
Toxoplasma gondii [5] = test: Ratio of growth inhibition of Toxoplasma gondii harboring wild type CDPK1 to growth inhibition of Toxoplasma gondii harboring CDPK1 G128M mutant; assay type: functional
Toxoplasma gondii [6] = test: Antiparasitic activity against Toxoplasma gondii harboring wild type CDPK1 infected in HFF cells incubated for 20 mins prior to infection followed by compound washout at 1 hr measured after 72 hrs by crystal violet staining method; assay type: functional, organism-based
How it was run: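 CDPK1-cKO parasites complemented with wild-type CDPK1, grown 72 h with 1 μg/ml ATc and kept in ATc throughout. Parasites pre-incubated 20 min at 37°C in DMEM/10% FBS with compound or 1% DMSO vehicle. 10⁵ per well added to confluent HFF, spun 300g for 2 min, infected 1 h at 37°C, then rinsed 5× with warm PBS. Grown 72 h with ATc; lysis read by crystal violet A570, as % of DMSO control.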

Toxoplasma gondii [7] = test: Antiparasitic activity against tachyzoites of Toxoplasma gondii RH type 1 infected in HFF cells incubated for 24 hrs followed by compound washout measured after 72 hrs by beta-galactoside reporter assay; assay type: functional, organism-based
How it was run: (§1)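 RH type I 2F clone expressing β-gal; compounds from 10 mM DMSO stocks diluted in medium with 1% DMSO. Parasites preincubated with compound 20 min at room temperature, then 5×10^2/well added to confluent HFF in DMEM/10% FBS and centrifuged. Washed with warm PBS after 4 or 24 h, grown to 72 h. Lysed in 1% Triton X-100; 1 mM chlorophenol red-β-D-galactopyranoside, A570.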

Toxoplasma gondii [8] = test: Antiparasitic activity against Toxoplasma gondii type 2 expressing Pru-LUC infected in Balb/c mouse assessed reduction in number of tissue cysts in brain at 5 mg/kg, […] for 10 days measured after 30 days by fluorescently labeled lectin staining based microscopic analysis relative to control; assay type: functional, organism-based; set-up: dose 5 mg/kg; conditions: type II
Toxoplasma gondii RH [9] = test: Selectivity ratio of IC50 for Toxoplasma gondii RH CDPK1 G128S mutant to Toxoplasma gondii RH full length CDPK1
Toxoplasma gondii RH [10] = test: Selectivity ratio of IC50 for Toxoplasma gondii RH CDPK1 G128A mutant to Toxoplasma gondii RH full length CDPK1
Toxoplasma gondii [11] = test: Antiparasitic activity against tachyzoites of Toxoplasma gondii RH type 1 infected in HFF cells incubated for 4 hrs followed by compound washout measured after 72 hrs by beta-galactoside reporter assay; assay type: functional, organism-based; conditions: RH type 1, HFF; how it was run: as §1
Toxoplasma gondii [12] = test: Antiparasitic activity against trachyzoites of Toxoplasma gondii type 2 expressing Pru-LUC infected in Balb/c mouse assessed as host survival at 5 mg/kg, ip administered for 10 days measured on day 30; conditions: type II

| Compound | EC50 (Toxoplasma gondii [1]) [nM] | IC50 [2] [nM] | also measured |
| --- | --- | --- | --- |
| CC(C)(C)n1nc(Cc2ccc3ccccc3c2)c2c(N)ncnc21 | 1940 | 35.4 |  |
| CC(C)(C)n1nc(Cc2cccc(Cl)c2F)c2c(N)ncnc21 | 360 | 7.37 | CLint (Liver microsomes [3]): > 350 µL/min/mg; t1/2 (Liver microsomes [4]): 2.5 min |
| CC(C)(C)n1nc(Cc2cc(F)cc(Cl)c2)c2c(N)ncnc21 | 430 | 13.2 |  |
| CC(C)n1nc(Cc2cc(F)cc(Cl)c2)c2c(N)ncnc21 | 180 | 4.59 | CLint (Liver microsomes [3]): > 350 µL/min/mg; t1/2 (Liver microsomes [4]): 2.4 min; Ratio (Toxoplasma gondii [5]): 100; Activity (Toxoplasma gondii [6]): Active |
| CC(C)(C)n1nc(-c2cccc(OCc3c(Cl)cccc3Cl)c2)c2c(N)ncnc21 | 4530 | 2470 |  |
| CCc1nc(N)nc(N)c1-c1ccc(Cl)cc1 |  |  | Activity (Toxoplasma gondii [7]): Active |
| CC(C)(C)n1nc(Cc2cccc(Cl)c2Cl)c2c(N)ncnc21 | 380 | 3.38 |  |
| CC(C)(C)n1nc(Cc2cccc(Br)c2)c2c(N)ncnc21 | 380 | 9.64 | CLint (Liver microsomes [3]): > 350 µL/min/mg; t1/2 (Liver microsomes [4]): 3 min |
| CC(C)(C)c1ccc(-c2nn(C(C)(C)C)c3ncnc(N)c23)cc1 | 3770 | 1310 |  |
| CC(C)(C)n1nc(Cc2ccc(F)c(Cl)c2)c2c(N)ncnc21 | 410 | 8.47 | CLint (Liver microsomes [3]): > 350 µL/min/mg; t1/2 (Liver microsomes [4]): 4 min |
| CC(C)(C)n1nc(-c2cccc3ccccc23)c2c(N)ncnc21 | 700 |  |  |
| CC(C)n1nc(Cc2cccc(Cl)c2F)c2c(N)ncnc21 | 1400 | 1.43 |  |
| Cc1cccc(Cc2nn(C(C)(C)C)c3ncnc(N)c23)c1 | 110 | 3.99 | Activity (Toxoplasma gondii [8]): Active; Ratio (Toxoplasma gondii [5]): 100; Activity (Toxoplasma gondii [6]): Active; Ratio IC50 (Toxoplasma gondii RH [9]): 5.6; Ratio IC50 (Toxoplasma gondii RH [10]): 3; EC50 (Toxoplasma gondii [11]): 100 nM; Activity (Toxoplasma gondii [12]): Active |
| CC(C)(C)n1nc(Cc2cccc3ccccc23)c2c(N)ncnc21 | 1310 |  |  |
| CC(C)n1nc(C(O)c2cccc(Cl)c2Cl)c2c(N)ncnc21 (stereo not drawn) | 9460 | 200 | CLint (Liver microsomes [3]): 68 µL/min/mg; t1/2 (Liver microsomes [4]): 20.2 min |
| CC(C)n1nc(Cc2ccc(F)c(Cl)c2)c2c(N)ncnc21 | 560 | 13.1 |  |
| CC(C)(C)n1nc(-c2ccc3c(c2)OCO3)c2c(N)ncnc21 | 620 | 13.8 |  |
| CC(C)(C)n1nc(-c2cccc(Oc3ccccc3)c2)c2c(N)ncnc21 | 1320 | 26.6 |  |
| CC(C)n1nc(Cc2cc(F)cc(F)c2)c2c(N)ncnc21 | 2070 | 50.9 |  |
| CC(C)(C)n1nc(Cc2cccc(I)c2)c2c(N)ncnc21 | 1120 | 12.9 |  |
| CC(C)(C)n1nc(-c2cccc(OCc3ccccc3)c2)c2c(N)ncnc21 | 11600 | 374 |  |
| CC(C)n1nc(Cc2cccc(Cl)c2Cl)c2c(N)ncnc21 | 250 | 2.38 | Activity (Toxoplasma gondii [8]): Active; CLint (Liver microsomes [3]): 190 µL/min/mg; t1/2 (Liver microsomes [4]): 7 min; Ratio (Toxoplasma gondii [5]): 100; Activity (Toxoplasma gondii [6]): Active; Activity (Toxoplasma gondii [12]): Active |
| CC(C)(C)n1nc(Cc2cc(F)cc(F)c2)c2c(N)ncnc21 | 610 |  | Activity (Toxoplasma gondii [8]): Active; Activity (Toxoplasma gondii [12]): Active |
| CC(C)(C)n1nc(Cc2cccc(Cl)c2)c2c(N)ncnc21 | 30 |  | Activity (Toxoplasma gondii [8]): Active; Activity (Toxoplasma gondii [6]): Active; Activity (Toxoplasma gondii [12]): Active |
| CC(C)n1nc(Cc2cc(Cl)ccc2F)c2c(N)ncnc21 | 6730 | 92.4 |  |
| CC(C)n1nc(C(F)c2cccc(Cl)c2Cl)c2c(N)ncnc21 (stereo not drawn) | 2630 | 13.6 | CLint (Liver microsomes [3]): 107 µL/min/mg; t1/2 (Liver microsomes [4]): 12.9 min |
| CC(C)(C)n1nc(Cc2cc(Cl)ccc2F)c2c(N)ncnc21 | 920 | 12.5 | CLint (Liver microsomes [3]): 250 µL/min/mg; t1/2 (Liver microsomes [4]): 5.5 min |
